From the RNAGym collection of RNA variant scans (doi:10.1126/science.aae0568) come the findings set out here.

Variants at the floor of the assay were thinned out.

The chains are these.
B1: tRNA (parent)
chain: GUUCCGUUGGCGUAAUGGUAACGCGUCUCCCUCCUAAGGAGAAGACUGCGGGUUCGAGUCCCGUACGGAACG

The series covers variants of B1. Briefly: yeast fitness relative to wild type (ratio to wild type); higher = fitter; tRNA-Arg(CCU), competitive growth, 37 C, YPD. The method in brief:
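Amplicons of the tRNA-Arg(CCU) gene were sequenced, 100-nucleotide paired-end, from the start population and from each end population of a pooled yeast competition. The competition, in six parallel replicates, lasted 24 hours in YPD at 37°C. Fitness relative to wild type was calculated from changes in genotype frequencies. Genotypes had to have ≥ 100 starting reads, and estimates < 0.5 were set to 0.5.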
In the case of GUUCCGUUGCCGUAUUGGUAACGCGUCUCCCUACUUAGGAGAAGACUGCGGGUUCGAGUCCUGUACGGAACG [G10C A15U C33A A36U C62U], the yeast fitness was at most 0.5.
In the case of GUUCCGUUGCCGUAGUGGUAACGCGUCUCCCUCCAAAGGAGAAAACUGCGGGUUCGAGUCCCGUACGGCACG [G10C A15G U35A G44A A69C] it was at most 0.5; in that of GUUCCGUUGACGUAAUGGUAACGCGUCUCCCUCCUAAGGAGAAGACUGCGGGUUCGAGCCCCGUACGGAACG [G10A U59C], 0.721.
For GUUCCGUUGCCGUAAUGGUGACGUGUCUCCCUCCUAACGAGAAGACUGCGGGUUCCAGUCCCGUACGGAACG [G10C A20G C24U G38C G56C], the yeast fitness was 0.561.
With GUUCCGUUGCCGUAAUGGUACCGCGUCUCCCUCCUAAGGAGAAGACUGCGGGUUCGAGUCCCGUAGGGAACG [G10C A21C C66G], the yeast fitness is at most 0.5.
To GUUCCGUUGACGUAAUGGUAACGCGUCUCCCACCUAAGGAGAAGACUGCGGGUUCGAGUCCCGUACGGAACG [G10A U32A] belongs 0.601; to GUUCCGUUGACGUAAUGGUAACGCGUCUCCCCCCUAAGGAGAAGACUGCGGGUUCGAGUCCCGUACGGAACG [G10A U32C], 0.786; to GUUCCGUUGCCGUAAUGGUGACGUGUCUCCCUCCUAACGAGAAGACUGCGGGGUCGAGUCCCGUACGGAACG [G10C A20G C24U G38C U53G], at most 0.5.
To GUUCCGUUGACGUAAUGGUAACGCGUCACCCUCCUAAGGAGAAGACUGCGGGUUCGAGACCCGUACGGAACG [G10A U28A U59A] belongs at most 0.5; to GUUCCGUUGCCGUGAUGGUAACGCGACUCCCUCCUAAGGAGAAGACUGUGGGUUCGAGUCCCGUUCGGAACG [G10C A14G U26A C49U A65U], at most 0.5.
On to GUUCCGUUGCCGUAAUGGUACCGCGUCUCGCCCCUAAGGAGAAGACUGCGGGUUCGAGUUCCGUACCGAACG [G10C A21C C30G U32C C60U G67C], for which the yeast fitness worked out at 0.54.
As to GUUCCGUUGCCGUAUUGGUAACGCGUCUGCCUCCUAAGGAGAAGAUUGCGCGUUCGAGUCCCGUGCGGAACG [G10C A15U C29G C46U G51C A65G], the yeast fitness was at most 0.5.
Turning to GUUCCGUUGACGUAAUGGUAACGCGGCUCCCUCCUAAGGAGAAGACUGCGGGUUCGAGUCCCGUACGGAACG [G10A U26G], the yeast fitness worked out at 0.681.
In the case of GUUCCGUUGACGUAAUGGUAACGCGCCUCCCUCCUAAGGAGAAGACUGCGGGUUCGAGUCCCGUACGGAACG [G10A U26C], the yeast fitness was 0.736.
With GUUCCGUUGACGUAAUGGUAACGCGACUCCCUCCUAAGGAGAAGACUGCGGGUUCGAGUCCCGUACGGAACG [G10A U26A], the yeast fitness came out at 0.731.
GUUCCGUUGCCGUUAUGGAAAUGCGUCUCCCUCCUGAGGAGAAGACUGCGGGUUCGAGUCCCGUACGGAACG [G10C A14U U19A C22U A36G]: the yeast fitness is at most 0.5.
Take GUUCCGUUGCCGUAAUGGUAGCGCGUCUCCCUCCUAAGGAGAAGACUGCGGGUUCGAGUCCCGUACGGAACG [G10C A21G]: the yeast fitness is 0.633.
Turning to GUUCCGUUGCCGUCAUGGUAACGCGUCUCCCUCCUAAGGAGAAGACUGCGGGUUCGAGUCCUGUACGGAACG [G10C A14C C62U], the yeast fitness came out at 0.537.
Consider GUUCCGUUGACGUAAUGGUAACGCGCCUCCCUCCUGAGGAGAAGACUGCGGGUUCAAGUCCCGUACGGAACG [G10A U26C A36G G56A], for which the yeast fitness is at most 0.5.
As to GUUCCGUUGCCGUAAUGGUACGGCGUCUCCCUCCUGAGGAGAAGACUGCGGGUUCGCGUCCCGUACGGAACG [G10C A21C C22G A36G A57C], the yeast fitness was at most 0.5.
In the case of GUUCCGUUGCCGUUAUGGUAACGCGUCUCCCUCCUAAGGAGAAGACUGCGAGUUCGAGUCCUGUACGGAACG [G10C A14U G51A C62U], the yeast fitness was at most 0.5.
For GUUCCGUUGCCGUAAUGGUGACGCGUCUCCCUCCUAAGGAGAAGACUGCGGGUUCGAGUCCCGUACGGAACG [G10C A20G], the yeast fitness stood at 0.775.
Turning to GUUCCGUUGCCGUAGUGGUAACGCGUGUCCCUCCUAAGGAGAAGACUGCGGGUUCGAGUCCCGUACGGAACG [G10C A15G C27G], the yeast fitness is 0.695.
Turning to GUUCCGUUGCCGUAUUGGUAACGCGUCUGCCUCCUAAGGAGAAGAUUGCGCGUUCGAGUCGCGUACGGAACG [G10C A15U C29G C46U G51C C61G], the yeast fitness was at most 0.5.
GUUCCGUUGCCGUAAUGGUAACGCGUCUCCCUCCUCAGGAGAAGACUGCGGGUUGGAGUCCCGUACGGAACG [G10C A36C C55G]: the yeast fitness was at most 0.5.
In the case of GUUCCGUUGACGUAAUGGUAACGCGUCUCCCUCCUAAGGAGAAGACUGCGGGUUCGAGUCCCGAACGGAACG [G10A U64A], the yeast fitness is 0.73.
For GUUCCGUUGACGUAAUGGUAACGCGUCUCCCUCCUAAGGAGAAGACUGCGGGUCCGAGUCCCGUACGAAGCG [G10A U54C G68A A70G], the yeast fitness was at most 0.5.
As for GUUCCGUUGACGUAAUGGUAACGCGUCUCCCUCCGAUGGAGAAGACUGCGGGUUCGAGUCCCGUACGGAACG [G10A U35G A37U], the yeast fitness is 0.551.
GUUCCGUUGCCGUUAUGGUAACGCGUCUCCCUCCUAAGGAGAAGACUGCGGGUUCGAGUCCCGUAUGGAACG [G10C A14U C66U]: the yeast fitness was at most 0.5.
GUUCCGUUGCCGUUAUGGUAACGCGUCUCCCCCCUAAGGAGAAGACUGCGGGUUCGAGUCCUGUACGGAACG [G10C A14U U32C C62U]: the yeast fitness was at most 0.5.
With GUUCCGUUGCCGUUAUGGUAACGCGUCUCCCUCCUAAGGAGAAGACUGCGGGUUCGAGUCCUGUACGGAACG [G10C A14U C62U], the yeast fitness amounted to 0.51.
As to GUUCCGUUGACGUAAUGGAAACGCGUCUCCCUCCUAAGGAGAAGACUGCGGGUUCGAGUCCCGUACGGAACG [G10A U19A], the yeast fitness turned out to be 0.729.
In the case of GUUCCGUUGACGUAACGGUAACGCGUCUCCCUCCCAAGGUGAAGACUGCGGGUUCGAGUCCCGUACGGAACG [G10A U16C U35C A40U], the yeast fitness is at most 0.5.
In the case of GUUCCGUUGCCGUAAUGGUACCGCGUCUCUCUCCUAAGGACAAGACUGCGGGUUCGAGUCCCGUACGGAACG [G10C A21C C30U G41C], the yeast fitness was at most 0.5.
For GUUCCGUUGCCGUAAUGGUAACGCGUCUCCCUCCUUAGGAGGAGACUGCGGGUUCAAGGCCCGUACGGAACG [G10C A36U A42G G56A U59G], the yeast fitness was at most 0.5.
In the case of GUUCCGUUGCCGUACUGGUAACGUGUCUCCCUCCUAAGGAGAAGACUGCGGGUCCGAGUACAGUACGGAACG [G10C A15C C24U U54C C60A C62A] it was 0.585; in that of GUUCCGUUGACGUAAUGGUAACGCGACUCCCUCCUAAGGAGAGGACUGCGGGUUCGAGUCCCGUACGGAUCG [G10A U26A A43G A70U], at most 0.5.
